Broadly, the EC50 is the concentration that produces a half-maximal response.

One molecule from publication PMC4474499 (Science Advances, 2015) can be followed below.

For assay [1], the target named is T1, human TLR8 (Homo sapiens, UniProt Q9NR97).
T1 sequence (Q9NR97 27-1041): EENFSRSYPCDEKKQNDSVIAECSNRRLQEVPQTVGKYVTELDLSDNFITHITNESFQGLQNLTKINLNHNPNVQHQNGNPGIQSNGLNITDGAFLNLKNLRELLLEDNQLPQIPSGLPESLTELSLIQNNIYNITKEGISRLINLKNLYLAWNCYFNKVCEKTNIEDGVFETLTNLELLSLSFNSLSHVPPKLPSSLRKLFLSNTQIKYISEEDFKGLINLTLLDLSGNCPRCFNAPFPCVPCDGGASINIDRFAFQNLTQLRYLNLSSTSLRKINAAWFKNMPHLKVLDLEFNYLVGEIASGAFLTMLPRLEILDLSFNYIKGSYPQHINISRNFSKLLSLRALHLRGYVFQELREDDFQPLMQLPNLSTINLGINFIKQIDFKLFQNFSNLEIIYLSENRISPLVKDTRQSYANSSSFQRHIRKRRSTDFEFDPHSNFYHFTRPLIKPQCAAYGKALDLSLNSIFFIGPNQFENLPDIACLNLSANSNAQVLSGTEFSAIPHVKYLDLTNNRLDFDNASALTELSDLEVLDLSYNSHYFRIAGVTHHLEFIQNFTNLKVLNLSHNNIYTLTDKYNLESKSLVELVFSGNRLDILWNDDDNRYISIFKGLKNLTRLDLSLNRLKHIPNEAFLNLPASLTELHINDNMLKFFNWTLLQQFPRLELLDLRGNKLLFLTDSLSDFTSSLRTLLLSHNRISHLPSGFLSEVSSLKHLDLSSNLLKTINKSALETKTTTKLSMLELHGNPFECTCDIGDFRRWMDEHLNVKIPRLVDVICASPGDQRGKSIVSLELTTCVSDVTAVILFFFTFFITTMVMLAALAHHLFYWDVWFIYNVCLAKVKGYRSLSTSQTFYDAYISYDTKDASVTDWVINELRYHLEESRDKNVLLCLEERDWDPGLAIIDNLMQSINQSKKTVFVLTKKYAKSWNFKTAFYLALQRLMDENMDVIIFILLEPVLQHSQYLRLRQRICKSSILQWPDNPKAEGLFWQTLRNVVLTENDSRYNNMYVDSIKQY
Briefly: SEAP reporter gene detection assay in HEK-Blue TLR8 cells. It is filed as cell-based. Conditions: 0 to 20 μM, 24 hours. Put shortly: (§1)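 HEK 293 cells stably carrying the human TLR and a SEAP reporter, 4 × 10^4/well, grown 24 h. Then 24 h in Opti-MEM/0.5% FBS with test compound. Positive controls: poly(I:C) 0–10.9 μg/ml (TLR3), LPS 0–36.5 ng/ml (TLR4), FLA-BS 0–10 μg/ml (TLR5), R848 0–6 μg/ml (TLR7, TLR8). Supernatant heated 30 min at 65°C, then CSPD substrate added; luminescence read after 20 min.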
On the technique in general: A reporter such as luciferase makes a cellular process visible.

Assay [2] deals with human TLR2 (Homo sapiens, UniProt O60603+Q15399). Briefly: SEAP reporter gene detection assay in HEK-Blue hTLR2 cells. Type of assay: cell-based. Put shortly:
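HEK-Blue hTLR2 cells (SEAP reporter), 4 × 10^4/well, grown 24 h. Then 24 h in Opti-MEM/0.5% FBS with compounds at 0–50 μM or 0–100 μM. Pam3CSK4 (0–66 nM) used as reference agonist. Supernatant heat-treated 30 min at 65°C, cooled, mixed with SEAP buffer and CSPD substrate; luminescence read after 20 min.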

Assay [3] deals with Raw 264.7 cells. Briefly: Quantitative RT-PCR of mRNA levels in Raw 264.7 macrophage cells. It is filed as cell-based, mouse. In a few lines: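 RAW 264.7 cells, 1 × 10^6/well, grown 24 h, then given fresh RPMI 1640. Exposed to test compound, or 33 nM (50 ng/ml) Pam3CSK4, for 0, 2, 8 or 24 h. Cells washed in cold PBS and frozen. Total RNA extracted (RNeasy) for qRT-PCR. Fold change calculated by ΔΔCt versus DMSO-treated cells, means ± SD.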

For assay [4], the system named is NF-κB. Briefly: U937 NF-κB–GFP reporter assay. It is filed as cell-based, human. Conditions: U937 cells.
In assay [5] the test system is TNF-α. Briefly: TNF-α ELISA in Raw 264.7 cells. It is filed as cell-based. To be noted: Mus musculus, RAW264.7, 24 h, read-out: EC50, TNF-α production. In a few lines:
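RAW 264.7 cells, 1 × 10^6/well in six-well plates, grown 24 h. Medium refreshed (RPMI 1640). Treated 24 h with test compound; 66 nM Pam3CSK4 as positive control. Supernatants frozen at −80°C. TNF-α quantified by sandwich ELISA against recombinant cytokine standards, each sample in triplicate.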
For orientation: ELISA stands for enzyme-linked immunosorbent assay.

Assay [6] has as its target human TLR5 (Homo sapiens, UniProt O60602). Briefly: SEAP reporter gene detection assay in HEK-Blue TLR5 cells. Type of assay: cell-based. To be noted: 0 to 20 μM, 24 hours. In a few lines:
as §1

For assay [7], the system named is HEK-Blue hTLR2 cells. Briefly: QUANTI-Blue SEAP assay with anti-hTLR antibodies. It is filed as cell-based, human. Conditions: 60 nM, 24 hours. In a few lines: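 HEK-Blue hTLR2 cells, 4 × 10^4/well, grown 24 h. Then 24 h in Opti-MEM/0.5% FBS containing 60 nM test compound, 0.66 nM Pam3CSK4 or 0.77 nM Pam2CSK4. Anti-hTLR1 IgG, anti-hTLR2 IgA or anti-hTLR6 IgA added at 0–10 μg/ml. Supernatant incubated with QUANTI-Blue 1 h at 37°C; A655 read.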

Assay [8] relates to primary rat macrophage cells. Briefly: Primary peritoneal macrophage NO activation assay. Type of assay: cell-based. Conditions: 24 hours. Put shortly: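 Peritoneal cells from Sprague-Dawley rats collected by HBSS lavage, then red cells lysed. Seeded at 40,000/well in Iscove's medium with 10% FBS; adhered 2 h; non-adherent cells washed off; cultured overnight. Serum-free Iscove's then given with test compound, or 66 nM Pam3CSK4, for 24 h. Supernatant nitrite measured by diaminonaphthalene fluorescence.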

Sequence of human TLR2 (O60603 21-784): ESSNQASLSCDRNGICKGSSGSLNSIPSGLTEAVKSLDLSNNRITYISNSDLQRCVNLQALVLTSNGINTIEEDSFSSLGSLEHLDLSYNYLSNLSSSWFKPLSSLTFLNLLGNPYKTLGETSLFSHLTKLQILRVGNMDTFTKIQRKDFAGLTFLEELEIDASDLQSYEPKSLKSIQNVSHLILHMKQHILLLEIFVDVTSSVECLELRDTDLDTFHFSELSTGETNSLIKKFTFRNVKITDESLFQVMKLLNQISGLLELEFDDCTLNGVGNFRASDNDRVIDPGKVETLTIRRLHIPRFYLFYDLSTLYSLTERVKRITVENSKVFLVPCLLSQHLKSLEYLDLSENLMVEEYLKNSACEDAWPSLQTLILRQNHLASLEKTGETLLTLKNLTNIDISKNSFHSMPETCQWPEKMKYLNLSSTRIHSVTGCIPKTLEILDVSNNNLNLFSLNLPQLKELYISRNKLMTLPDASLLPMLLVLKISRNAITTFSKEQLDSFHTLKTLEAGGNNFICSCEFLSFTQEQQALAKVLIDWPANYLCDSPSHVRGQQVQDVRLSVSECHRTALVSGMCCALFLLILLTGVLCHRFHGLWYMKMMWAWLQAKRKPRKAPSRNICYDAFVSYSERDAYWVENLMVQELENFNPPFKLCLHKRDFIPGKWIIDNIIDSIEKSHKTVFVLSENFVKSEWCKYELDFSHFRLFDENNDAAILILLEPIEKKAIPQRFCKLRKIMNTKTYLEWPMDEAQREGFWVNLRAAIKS
Sequence of human TLR2 (Q15399 25-786): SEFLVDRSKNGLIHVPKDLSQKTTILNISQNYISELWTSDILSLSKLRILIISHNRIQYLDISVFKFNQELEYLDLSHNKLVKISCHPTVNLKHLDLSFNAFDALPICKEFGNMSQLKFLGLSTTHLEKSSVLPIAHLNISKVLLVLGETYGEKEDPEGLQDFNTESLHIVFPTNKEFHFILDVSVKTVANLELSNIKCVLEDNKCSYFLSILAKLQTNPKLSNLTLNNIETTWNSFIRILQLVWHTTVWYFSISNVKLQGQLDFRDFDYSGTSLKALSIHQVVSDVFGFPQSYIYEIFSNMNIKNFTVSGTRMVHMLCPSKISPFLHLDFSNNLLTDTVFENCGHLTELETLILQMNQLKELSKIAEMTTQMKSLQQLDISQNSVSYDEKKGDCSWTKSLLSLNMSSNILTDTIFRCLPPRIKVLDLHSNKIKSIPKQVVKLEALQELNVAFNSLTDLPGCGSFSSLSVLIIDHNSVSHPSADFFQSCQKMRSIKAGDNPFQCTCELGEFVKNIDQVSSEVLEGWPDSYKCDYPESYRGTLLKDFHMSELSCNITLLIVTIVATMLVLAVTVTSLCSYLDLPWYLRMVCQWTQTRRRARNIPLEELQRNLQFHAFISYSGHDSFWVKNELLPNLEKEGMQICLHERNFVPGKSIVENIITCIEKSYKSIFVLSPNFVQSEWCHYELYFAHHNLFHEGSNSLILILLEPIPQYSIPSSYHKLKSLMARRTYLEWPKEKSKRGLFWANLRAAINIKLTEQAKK
Sequence of human TLR5 (O60602 21-858): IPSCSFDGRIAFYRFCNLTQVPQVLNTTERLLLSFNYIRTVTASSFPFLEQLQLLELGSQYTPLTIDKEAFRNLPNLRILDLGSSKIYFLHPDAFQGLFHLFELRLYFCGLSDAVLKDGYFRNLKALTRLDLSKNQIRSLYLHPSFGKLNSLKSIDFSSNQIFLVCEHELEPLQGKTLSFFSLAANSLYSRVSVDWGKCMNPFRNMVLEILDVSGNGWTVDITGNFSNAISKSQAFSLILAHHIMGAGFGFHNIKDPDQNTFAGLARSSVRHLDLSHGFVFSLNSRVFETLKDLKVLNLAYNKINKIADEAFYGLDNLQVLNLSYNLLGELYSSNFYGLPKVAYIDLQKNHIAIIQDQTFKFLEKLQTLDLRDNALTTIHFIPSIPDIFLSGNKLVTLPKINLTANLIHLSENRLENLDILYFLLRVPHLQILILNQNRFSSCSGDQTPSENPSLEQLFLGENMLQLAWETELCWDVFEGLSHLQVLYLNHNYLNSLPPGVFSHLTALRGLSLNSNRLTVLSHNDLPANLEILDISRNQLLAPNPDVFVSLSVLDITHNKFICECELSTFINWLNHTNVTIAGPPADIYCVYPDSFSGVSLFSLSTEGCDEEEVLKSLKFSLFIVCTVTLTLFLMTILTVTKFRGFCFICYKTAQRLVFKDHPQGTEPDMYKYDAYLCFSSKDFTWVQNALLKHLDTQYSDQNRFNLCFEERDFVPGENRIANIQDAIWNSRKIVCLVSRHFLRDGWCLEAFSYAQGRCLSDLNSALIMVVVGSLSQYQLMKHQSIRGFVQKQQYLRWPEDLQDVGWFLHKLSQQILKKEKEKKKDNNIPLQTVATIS

As for `CNc1ccc([N+](=O)[O-])cc1-n1cnc(-c2ccc(C(F)(F)F)cc2)c1` [CU-T12-9, N-methyl-4-nitro-2-(4-(4-(trifluoromethyl)phenyl)-1H-imidazol-1-yl)aniline], the “activation of SEAP signaling, TLR8” value in assay [1] is listed as “not in other TLR-overexpressing cells”. Moreover, the EC50 in assay [2] was 52.9 ± 6.2 nM; in assay [5], 60.5 ± 17 nM. For the same molecule, the “activation of SEAP signaling, hTLR2” value in assay [2] (0 to 20 μM, 24 hours) was “strongly activate”. For the same molecule, the “increase in potency relative to GA (factor)” value in assay [2] (replacement of –NO2 at R3) is reported as 50. Also, the “TLR1 mRNA” value in assay [3] (1 μM CU-T12-9, 24 hours) is “potently increased”. Also, the “time of highest TLR2 mRNA expression” value in assay [3] (1 μM CU-T12-9 or 33 nM (50 ng/ml) Pam3CSK4, measured at 2, 8, 24 hours) stood at 2 h. The “IL-10 mRNA” value in assay [3] (2 hours, decreased over time) is listed as “up-regulated”. For the same molecule, the “TNF mRNA expression” value in assay [3] (over time, maximal expression after 8 hours) is on record as “increased”. The “iNOS mRNA expression” value in assay [3] (over time, peaked at 24 hours) is recorded as “increased”. Besides, the NF-κB activation entry in assay [4] (5 μM, 24 hours) is “comparable activation to 66 nM (100 ng/ml) Pam3CSK4”; in assay [4] (20 μM (GA even up to 100 μM)), “excellent NF-κB activation”. Further, in assay [6], the “activation of SEAP signaling, TLR5” value is on record as “not in other TLR-overexpressing cells”. Moreover, the “activation of QUANTI-Blue SEAP signaling” value in assay [7] is “strongly activates”. Besides, the NO production entry in assay [8] was “efficiently triggered NO production”.
